Measurements as given in BindingDB's records for doi:10.1016/j.bmc.2008.06.044 (University of Montreal, 2008).

Key:
[1] = Inhibition of recombinant galectin 3 in human O type red blood cells by hemagglutinination assay
[2] = Inhibition of recombinant galectin 1 in human O type red blood cells by hemagglutinination assay
Galectin-3 = Galectin-3 (Homo sapiens, UniProt P17931); assay: Inhibition of recombinant galectin 3 in human O type red blood cells by hemagglutinination assay
Summary of the method: (§1)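 Human type O erythrocytes were fixed with 3% glutaraldehyde in PBS containing 0.0025% NaN3, then used at 0.0025% final. Galectin at 1 µM was incubated with the RBCs, with or without a range of inhibitor concentrations, at 37 °C for 30 min. RBC aggregation was then scored, in triplicate.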

Galectin-1 = Galectin-1 (Homo sapiens, UniProt P09382); assay: Inhibition of recombinant galectin 1 in human O type red blood cells by hemagglutinination assay
Summary of the method: as §1

Chain of Galectin-1 (P09382 whole entry): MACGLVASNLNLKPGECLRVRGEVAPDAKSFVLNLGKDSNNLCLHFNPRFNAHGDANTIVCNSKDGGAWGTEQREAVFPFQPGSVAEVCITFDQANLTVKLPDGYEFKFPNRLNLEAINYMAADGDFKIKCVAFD
Chain of Galectin-3 (P17931 whole entry): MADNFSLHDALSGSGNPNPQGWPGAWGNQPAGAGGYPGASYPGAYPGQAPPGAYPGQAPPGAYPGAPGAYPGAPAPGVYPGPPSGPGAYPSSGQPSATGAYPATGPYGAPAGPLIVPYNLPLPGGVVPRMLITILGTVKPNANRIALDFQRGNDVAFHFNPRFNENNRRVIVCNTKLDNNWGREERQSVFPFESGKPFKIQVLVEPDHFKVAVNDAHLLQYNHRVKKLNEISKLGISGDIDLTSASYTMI

Row | SMILES | IC50 [1] [mM] | IC50 [2] [mM] | IC50 (Galectin-3) [mM] | IC50 (Galectin-1) [mM]
1 | C/C=C/[C@@H]1O[C@H](CO)[C@H](O)[C@H](O)[C@H]1O [(2R,3R,4R,5R,6S,E)-2-(hydroxymethyl)-6-(prop-1-enyl)-tetrahydro-2H-pyran-3,4,5-triol] | > 5 | > 5 | – | –
2 | OC[C@@H]1O[C@H](SCC#Cc2ccc(C#CCS[C@@H]3O[C@H](CO)[C@H](O)[C@H](O)[C@H]3O)cc2)[C@@H](O)[C@H](O)[C@@H]1O [(2R,3S,4S,5R,6S)-2-(hydroxymethyl)-6-(3-(4-(3-((2R,3S,4R,5S,6S)-3,4,5-trihydroxy-6-(hydroxymethyl)-tetrahydro-2H-pyran-2-ylthio)prop-1-ynyl)phenyl)prop-2-ynylthio)-tetrahydro-2H-pyran-3,4,5-triol] | > 5 | 2.5 | – | –
3 | OC[C@@H]1O[C@H](SCC#CC#CCS[C@@H]2O[C@H](CO)[C@H](O)[C@H](O)[C@H]2O)[C@@H](O)[C@@H](O)[C@@H]1O [Dimeric galactoside] | > 5 | 5 | – | –
4 | OC[C@H]1O[C@@H](C/C=C/c2ccccc2)[C@H](O)[C@@H](O)[C@H]1O [(2S,3R,4R,5R,6R)-2-cinnamyl-6-(hydroxymethyl)-tetrahydro-2H-pyran-3,4,5-triol] | > 5 | > 5 | – | –
5 | OC[C@H]1O[C@H](O)[C@H](O)[C@@H](O)[C@H]1O [GALACTOSE] | – | – | 50 | 50
6 | OC[C@H]1O[C@@H](C/C=C/c2cccc(/C=C/C[C@@H]3O[C@H](CO)[C@H](O)[C@H](O)[C@H]3O)c2)[C@H](O)[C@@H](O)[C@H]1O [(2S,3R,4R,5R,6R)-2-((12S,14R,15R,16R,17R,E)-3-((E)-3-((2S,3R,4R,5R,6R)-3,4,5-trihydroxy-6-(hydroxymethyl)-tetrahydro-2H-pyran-2-yl)prop-1-enyl)cinnamyl)-6-(hydroxymethyl)-tetrahydro-2H-pyran-3,4,5-triol] | > 5 | 5 | – | –
7 | C=C(C[C@@H]1O[C@H](CO)[C@H](O)[C@H](O)[C@H]1O)c1cccc([N+](=O)[O-])c1 [(2R,3R,4R,5R,6S)-2-(hydroxymethyl)-6-(2-(3-nitrophenyl)allyl)-tetrahydro-2H-pyran-3,4,5-triol] | > 5 | 5 | – | –
8 | COC(=O)/C=C/C[C@@H]1O[C@H](CO)[C@H](O)[C@H](O)[C@H]1O [(E)-Methyl 4-(beta-D-galactopyranosyl)-but-2-enoate] | 5 | 5 | – | –

Other lines, results leading:

Row | IC50 [1] [mM] | IC50 [2] [mM] | IC50 (Galectin-3) [mM] | IC50 (Galectin-1) [mM] | SMILES
9 | 0.16 | 0.3 | – | – | OC[C@@H]1O[C@H](O[C@@H]2[C@@H](O)[C@H](O)[C@@H](SCC#CC#CCS[C@@H]3O[C@H](CO)[C@@H](O[C@@H]4O[C@H](CO)[C@H](O)[C@H](O)[C@H]4O)[C@H](O)[C@H]3O)O[C@H]2CO)[C@@H](O)[C@H](O)[C@@H]1O [(2S,3R,4S,5R,6R)-2-((2R,3S,4R,5R,6S)-6-(6-((2R,3S,4S,5R,6S)-3,4-dihydroxy-6-(hydroxymethyl)-5-((2R,3S,4R,5S,6S)-3,4,5-trihydroxy-6-(hydroxymethyl)-tetrahydro-2H-pyran-2-yloxy)-tetrahydro-2H-pyran-2-ylthio)hexa-2,4-diynylthio)-4,5-dihydroxy-2-(hydroxymethyl)-tetrahydro-2H-pyran-3-yloxy)-6-(hydroxymethyl)-tetrahydro-2H-pyran-3,4,5-triol]
10 | 0.16 | 0.3 | – | – | OC[C@@H]1O[C@H](O[C@@H]2[C@@H](O)[C@H](O)[C@@H](n3cc(CS[C@@H]4O[C@H](CO)[C@@H](O[C@@H]5O[C@H](CO)[C@H](O)[C@H](O)[C@H]5O)[C@H](O)[C@H]4O)nn3)O[C@H]2CO)[C@@H](O)[C@H](O)[C@@H]1O [(2S,3R,4S,5R,6R)-2-((2R,3S,4R,5R,6S)-6-((1-((2S,3S,4S,5R,6S)-3,4-dihydroxy-6-(hydroxymethyl)-5-((2R,3S,4R,5S,6S)-3,4,5-trihydroxy-6-(hydroxymethyl)-tetrahydro-2H-pyran-2-yloxy)-tetrahydro-2H-pyran-2-yl)-1H-1,2,3-triazol-4-yl)methylthio)-4,5-dihydroxy-2-(hydroxymethyl)-tetrahydro-2H-pyran-3-yloxy)-6-(hydroxymethyl)-tetrahydro-2H-pyran-3,4,5-triol]
11 | 5 | > 5 | – | – | C=C(C[C@@H]1O[C@H](CO)[C@H](O)[C@H](O)[C@H]1O)c1ccc(OC)cc1 [(2R,3R,4R,5R,6S)-2-(hydroxymethyl)-6-(2-(4-methoxyphenyl)allyl)-tetrahydro-2H-pyran-3,4,5-triol]
12 | 2.5 | > 5 | – | – | C#CCS[C@@H]1O[C@H](CO)[C@H](O)[C@H](O)[C@H]1O [(2R,3R,4S,5R,6S)-2-(hydroxymethyl)-6-(prop-2-ynylthio)-tetrahydro-2H-pyran-3,4,5-triol]
13 | 2.5 | > 5 | – | – | OC[C@@H]1O[C@H](n2cc(CS[C@@H]3O[C@H](CO)[C@H](O)[C@H](O)[C@H]3O)nn2)[C@@H](O)[C@H](O)[C@@H]1O [(2R,3R,4S,5R,6S)-2-(hydroxymethyl)-6-((1-((2S,3S,4R,5S,6S)-3,4,5-trihydroxy-6-(hydroxymethyl)-tetrahydro-2H-pyran-2-yl)-1H-1,2,3-triazol-4-yl)methylthio)-tetrahydro-2H-pyran-3,4,5-triol]
14 | 0.6 | 0.3 | – | – | OC[C@@H]1O[C@H](O[C@@H]2[C@@H](O)[C@H](O)[C@@H](n3cc(CS[C@@H]4O[C@H](CO)[C@H](O)[C@H](O)[C@H]4O)nn3)O[C@H]2CO)[C@@H](O)[C@H](O)[C@@H]1O [(2S,3R,4S,5R,6R)-2-((1-((2S,3S,4S,5R,6S)-3,4-dihydroxy-6-(hydroxymethyl)-5-((2R,3S,4R,5S,6S)-3,4,5-trihydroxy-6-(hydroxymethyl)-tetrahydro-2H-pyran-2-yloxy)-tetrahydro-2H-pyran-2-yl)-1H-1,2,3-triazol-4-yl)methylthio)-6-(hydroxymethyl)-tetrahydro-2H-pyran-3,4,5-triol]
15 | 0.3 | 0.6 | – | – | OC[C@@H]1O[C@H](n2cc(CS[C@@H]3O[C@H](CO)[C@@H](O[C@@H]4O[C@H](CO)[C@H](O)[C@H](O)[C@H]4O)[C@H](O)[C@H]3O)nn2)[C@@H](O)[C@H](O)[C@@H]1O [(2S,3R,4S,5R,6R)-2-((2R,3S,4R,5R,6S)-4,5-dihydroxy-2-(hydroxymethyl)-6-((1-((2S,3S,4R,5S,6S)-3,4,5-trihydroxy-6-(hydroxymethyl)-tetrahydro-2H-pyran-2-yl)-1H-1,2,3-triazol-4-yl)methylthio)-tetrahydro-2H-pyran-3-yloxy)-6-(hydroxymethyl)-tetrahydro-2H-pyran-3,4,5-triol]
16 | 5 | > 5 | – | – | CC(=O)C[C@@H]1O[C@H](CO)[C@H](O)[C@H](O)[C@H]1O [1-((2S,3R,4R,5R,6R)-3,4,5-trihydroxy-6-(hydroxymethyl)-tetrahydro-2H-pyran-2-yl)propan-2-one]
17 | 0.3 | 0.6 | – | – | C#CCS[C@@H]1O[C@H](CO)[C@@H](O[C@@H]2O[C@H](CO)[C@H](O)[C@H](O)[C@H]2O)[C@H](O)[C@H]1O [(2S,3R,4S,5R,6R)-2-((2R,3S,4R,5R,6S)-4,5-dihydroxy-2-(hydroxymethyl)-6-(prop-2-ynylthio)-tetrahydro-2H-pyran-3-yloxy)-6-(hydroxymethyl)-tetrahydro-2H-pyran-3,4,5-triol]
